Screens from PubChem BioAssay.
FGF22 binding: binders of human FGF22 protein, primary screen, FGF22 synaptogenesis inhibitor project, biophysical, thermal shift, single point; Fibroblast growth factor 22 (Homo sapiens), Q9HCT0; recombinant FGF22 thermal shift, SYPRO orange fluorescence; percent of sucrose octasulfate shift, DMSO zero; activity (Tm shift, normalised), % at 9.99 µM; actives 1.5% (n = 340,000); AID 651658, 2012;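 active = mean Tm shift, scaled 0 neutral to 100 positive control, at about 1.3% or above, every replicate too, limit read from the data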
Target sequence (Q9HCT0 whole entry, looked up): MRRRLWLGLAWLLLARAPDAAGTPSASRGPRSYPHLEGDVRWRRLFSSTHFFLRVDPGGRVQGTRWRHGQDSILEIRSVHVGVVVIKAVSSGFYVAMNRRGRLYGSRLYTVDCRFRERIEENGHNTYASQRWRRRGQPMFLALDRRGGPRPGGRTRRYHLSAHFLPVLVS
C2C12 statin: suppressors of statin myotoxicity in C2C12 myotubes, primary screen, cell-based, single point, plate reader; C2C12 myotubes + simvastatin, ATP luminescence, 48 h; scaled: DMSO 0, geranylgeraniol control 100; rescue of ATP level, % at 7.49 µM; actives 0.78% (n = 330,000);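 active = mean ATP rescue above about 67%, or every replicate alone reaching that limit, limit read from the data, passing the limit was not always enough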;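 also: myotubes were challenged with 10 µM simvastatin during compound exposure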
rRNA inh HTS: reduced GFP signal of wild-type E. coli, primary screen, bacterial rRNA inhibitor project, GFP/RFP fluorescence, OD600, single point | E. coli WT GFP vs humanized-ribosome RFP mutants, 24 h; hits give low values; DMSO median 0, no signal -100 | GFP signal change (wild-type ribosome), % (concentration not given with the values) | actives 1.6% (n = 350,000) | AID 720706, 2013;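 active = significant combined selectivity score with lowered wild-type GFP, culture density cut under 30%, mutant RFP and density less affected; inactive = any of these conditions unmet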
FN deposit inh: inhibitors of fibronectin matrix deposition, primary screen, AH1F cells, Alexa488-fibronectin fluorescence, plate reader. AH1F fibroblasts, overnight. AID 743247, 2014. inhibition, % at 12.6 µM. actives 0.086% (n = 350,000);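 active = mean inhibition across replicates of 30% or more, regardless of how many single replicates reach that level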
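Material: AH1F fibroblast monolayer depositing Alexa488-labelled fibronectin into matrix | Input: 10000 AH1F cells/well | Medium: DMEM plus 2% serum, read in PBS | Reagent: Alexa488-fibronectin, 24 nM final in well | Compound dosing: One dose per compound, pinned | Schedule: 1 h adhesion, overnight exposure | Measured by: Fluorescence at 485 nm excitation, 525 nm emission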
E-selectin induc: E-selectin induction in HUVECs, primary screen, imaging, HUVEC, immunofluorescence imaging, single point; P16581; normalized: neutral wells 0, TNF-alpha wells 100; activation, % at 7.58 µM; actives 0.37% (n = 260,000); AID 686992, 2013;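 active = mean E-selectin-positive cell signal at least 10% of the positive control, reached in at least 60% of replicates, without over 20% cell loss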
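System: HUVEC, human umbilical vein endothelial cells; quantity: 3,000 cells/well; buffer or medium: EGM-2 medium, gelatin-coated wells; dosing: single-point compound dose; detection: immunofluorescence imaging; evaluation: % PE-positive cells; benchmarks: TNF-alpha, DMSO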
SIRT5 block: SIRT5 desuccinylase inhibitors, primary screen, biochemical, fluorescence imaging, single point, set 5. Purified SirT5, succinyl-peptide AMC, trypsin-coupled fluorescence. inhibition, % at 15 µM. NAD-dependent protein deacylase sirtuin-5, mitochondrial (Homo sapiens), Q9NXA8. AID 652115, 2013. actives 1.1% (n = 330,000); in the data active = inhibition above about 15%
Target sequence (Q9NXA8 whole entry, looked up): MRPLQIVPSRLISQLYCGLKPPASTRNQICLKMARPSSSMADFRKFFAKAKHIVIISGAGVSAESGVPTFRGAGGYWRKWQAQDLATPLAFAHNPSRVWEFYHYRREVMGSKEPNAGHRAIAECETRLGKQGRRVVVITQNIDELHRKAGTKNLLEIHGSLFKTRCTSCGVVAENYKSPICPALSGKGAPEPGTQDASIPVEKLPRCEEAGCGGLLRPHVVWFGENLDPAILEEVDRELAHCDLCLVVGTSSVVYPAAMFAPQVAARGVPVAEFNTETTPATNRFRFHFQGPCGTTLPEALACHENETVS
Large screens that a line does not name were inactive. Hits are enriched below; roughly 4% of the tested compounds scored in any of these assays.

CC(=O)N1CCn2c3c(c4cc(C)ccc42)CCCC31 (stereo not given)	FGF22 binding 43 (no result: C2C12 statin)
CC1(C)Cc2c(c(-c3ccco3)nc3sc4c(NCCO)ncnc4c23)CO1	FGF22 binding 43.4 (no result: C2C12 statin, E-selectin induc)
CCOC(=O)C1=CCC2C(=O)N(C3CCCCC3)C(=O)C12 (stereo not given)	SIRT5 block 18
CCNC(=O)C1(C)CCCN(C(=O)c2sc(-c3ccccc3)nc2C)C1 (stereo not given)	FGF22 binding 43 (no result: SIRT5 block)
Cc1nnn(C23CC4CC(CC(CC(=O)Nc5ccc(C)c(C)c5)(C4)C2)C3)n1	rRNA inh HTS -18.6 (no result: C2C12 statin, E-selectin induc)
O=C(Nc1cccc(S(=O)(=O)C(F)F)c1)c1ccc(S(=O)(=O)N2CCOCC2)cc1	C2C12 statin 95 (no result: FGF22 binding, rRNA inh HTS, FN deposit inh, E-selectin induc, SIRT5 block)
COc1ccc(/C=N/NC(=O)COc2cccc3cccnc23)cc1OC	none (no result: C2C12 statin)
CCN(CC)c1ccc(/C=C(\C#N)C(=O)c2ccc(Br)cc2)cc1	none (no result: FGF22 binding, rRNA inh HTS, FN deposit inh, E-selectin induc, SIRT5 block)
C[C@H]1CCCCO[C@@H](CN(C)C(=O)CCC(F)(F)F)[C@@H](C)CN([C@@H](C)CO)C(=O)c2cc(NC(=O)NC3CCCCC3)ccc2O1	none (no result: C2C12 statin, FN deposit inh)
C[C@@H]1CN([C@@H](C)CO)S(=O)(=O)c2ccc(C#C[C@@H](C)O)cc2O[C@@H]1CN(C)Cc1ccccc1	none
Cc1ccc(C(=O)N2CCN(C(=O)C3CCCO3)CC2)cc1 (stereo not given)	none
COc1ccc(S(=O)(=O)N(C)C[C@@H]2OCCCC[C@@H](C)Oc3ccc(NC(=O)C4CCCCC4)cc3C(=O)N([C@H](C)CO)C[C@@H]2C)cc1	none (no result: C2C12 statin)
COc1cccc(-c2ccc(CC[C@H]3O[C@H]4CC[C@H](CO)O[C@H]4C[C@@H]3NC(=O)c3cnccn3)cc2)c1	none (no result: C2C12 statin, rRNA inh HTS, FN deposit inh, E-selectin induc)
COc1ccc([C@@H]2CC=C(C(=O)O)[C@H](c3cccc(Cl)c3)N2S(=O)(=O)c2ccc(Cl)cc2)cc1	none (no result: FGF22 binding, SIRT5 block)
O=C(COC(=O)C1CCN(C(=O)c2ccc(Cl)cc2)CC1)Nc1ccccc1F	rRNA inh HTS -17 (no result: E-selectin induc)
COC(=O)C(Cc1csc2ccc(Cl)cc12)NC(=O)c1ccc(Cl)cc1 (stereo not given)	rRNA inh HTS -16
COc1ccccc1CC(=O)N1CCN(c2ccccc2)CC1	none
O=C(CNc1cccc(Cl)c1)NNC(=S)NCc1ccccc1	rRNA inh HTS -24
COc1ccc(NC(=O)N(C)C[C@@H]2Oc3ccc(NC(=O)c4ccncc4)cc3CC(=O)N([C@@H](C)CO)C[C@H]2C)cc1	E-selectin induc 72 (no result: FN deposit inh)
C[C@H](O)C#Cc1cnc2c(c1)C(=O)N([C@@H](C)CO)C[C@@H](C)[C@@H](CN(C)C(=O)Cc1ccncc1)O2	none
CCCC(=O)Oc1c(S(=O)(=O)c2ccc(C)cc2)c(C)nn1C(C)(C)C	none (no result: C2C12 statin)
CO[C@@H]1CN(C)C(=O)c2cc(NC(C)=O)ccc2OC[C@@H](C)N(Cc2ccccc2F)C[C@H]1C	none
CCCN(C)C[C@@H]1Oc2ncc(-c3ccccc3)cc2C(=O)N([C@@H](C)CO)C[C@H]1C	none (no result: FGF22 binding, rRNA inh HTS, FN deposit inh, E-selectin induc, SIRT5 block)
Oc1c(Br)cc(Br)cc1C=NCc1ccc(F)cc1	FGF22 binding 43 (no result: C2C12 statin, E-selectin induc)
COc1ccc(C(=O)N/N=C\c2ccoc2)cc1	none (no result: C2C12 statin)
COc1ccccc1NC(=O)CN1CCOCC1	none
O=C(C[C@@H]1CC[C@H]2[C@@H](COC[C@H](O)CN2CCC(F)(F)F)O1)N1CCC(Cc2ccccc2)CC1	SIRT5 block 17
COc1ccc(C2NC(c3ccc(OC)c(OC)c3OC)C(C)C(=O)C2C)c(OC)c1OC (stereo not given)	C2C12 statin 86 (no result: FGF22 binding, rRNA inh HTS, E-selectin induc, SIRT5 block)
COc1ccc([C@@H]2CC=C(C(=O)O)[C@H](c3ccc(C(C)(C)C)cc3)N2S(=O)(=O)c2ccc(C)cc2)cc1OC	rRNA inh HTS -20
CCOc1ccc(NC(C)=O)cc1[N+](=O)[O-]	FGF22 binding 43 (no result: C2C12 statin, E-selectin induc)
CC=Cc1ccc2n(c1=O)C[C@@H]1[C@@H](CO)[C@H](C(=O)NC3CCCC3)[C@H]2N1Cc1ccncc1 (mixture of isomers)	none (no result: FN deposit inh)
CCC1(C)Cc2ccccc2-c2nc(NCCO)[nH]c(=O)c21 (stereo not given)	none (no result: FGF22 binding, FN deposit inh, E-selectin induc)
O=S1(=O)N[C@@H](Cc2ccccc2)COc2cccc(N3CCN(Cc4ccccc4F)CC3)c21	none (no result: C2C12 statin)
O=C(COc1cccc(C(F)(F)F)c1)Nc1ccc(S(=O)(=O)N2CCCC2)cc1	C2C12 statin 116 (no result: FN deposit inh, E-selectin induc)
C[C@@H]1CN([C@H](C)CO)S(=O)(=O)c2ccc(C#CC(C)(C)O)cc2O[C@@H]1CN(C)Cc1ccc(-c2ccccc2)cc1	SIRT5 block 20
Cc1cc2c(SCc3ccccc3Cl)nc(N)nc2nc1C	E-selectin induc 87.8 (no result: SIRT5 block)
C[C@@H]1CCCCO[C@@H](CN(C)C(=O)Nc2ccc(F)cc2)[C@H](C)CN([C@@H](C)CO)C(=O)c2cc(NC(=O)Nc3ccc(C(F)(F)F)cc3)ccc2O1	FGF22 binding 1.4 (no result: C2C12 statin, FN deposit inh)
C[C@@H]1CCCCO[C@@H](CN(C)C(=O)Nc2ccc(C(F)(F)F)cc2)[C@H](C)CN([C@@H](C)CO)C(=O)c2cc(NC(=O)c3ccccc3)ccc2O1	C2C12 statin 76 (no result: FN deposit inh)
C[C@@H]1CN([C@H](C)CO)C(=O)Cc2cc(NC(=O)Cc3cn(C)c4ccccc34)ccc2O[C@@H]1CN(C)S(=O)(=O)c1ccc(F)cc1	C2C12 statin inconclusive (no result: FN deposit inh)
COCCn1nnnc1CN(CCc1ccc(OC)c(OC)c1)Cc1cc2ccc(C)cc2[nH]c1=O	C2C12 statin 103 (no result: FGF22 binding, rRNA inh HTS, FN deposit inh, E-selectin induc, SIRT5 block)
O=C(NNC(=O)C1CCC1)c1ccc(Br)cc1	none (no result: E-selectin induc)
Cn1cccc1/C=C1\SC(=S)N(NC(=O)c2ccccc2)C1=O	none (no result: C2C12 statin, E-selectin induc)
CC(C)CC#Cc1ccc2c(c1)O[C@H](CN(C)Cc1cncnc1)[C@@H](C)CN([C@H](C)CO)S2(=O)=O	none
O=C(c1cc2c(c(-c3cccc(Br)c3)n1)[C@@H](CCO)NC2)N1CCCCC1	E-selectin induc 132 (no result: FGF22 binding, C2C12 statin, SIRT5 block)
O/N=C/c1ccc2cccc(OCc3ccccc3)c2n1	rRNA inh HTS -29
C[C@H]1CN([C@@H](C)CO)C(=O)c2cc(NC(=O)CCC(F)(F)F)ccc2O[C@@H]1CN(C)Cc1ccc(C(F)(F)F)cc1	E-selectin induc 38 (no result: FN deposit inh)
CC(=O)Nc1ccc(NC(=O)CSc2nnc(C3CC3)n2C)cc1	C2C12 statin 127.2 (no result: FGF22 binding, rRNA inh HTS, E-selectin induc, SIRT5 block)
Cc1cccc(-n2c(C)cc(/C=C3\NC(=O)NC3=O)c2C)c1	none
Cc1ccc(S(=O)(=O)Nc2ccc3c(c2)CC(=O)N([C@@H](C)CO)C[C@@H](C)[C@H](CN(C)Cc2ccc(Oc4ccccc4)cc2)O3)cc1	C2C12 statin 83, SIRT5 block 22 (no result: FN deposit inh)
COc1ccc(-c2cnc3c(c2)C(=O)N([C@H](C)CO)C[C@H](C)[C@H](CN(C)S(=O)(=O)c2ccc(F)cc2)O3)cc1	C2C12 statin 102
